Tests used:
[1] = molecular target: T1, Adrenergic receptor alpha-2 (Rattus norvegicus, UniProt P22086+P19328+P22909); assay: Displacement of [3H]-Clonidine from alpha2 adrenergic receptor in rat brain cerebral cortex membranes by liquid scintillation counting analysis; type: cell membranes, Membrane
T1 sequence (P22086 whole entry): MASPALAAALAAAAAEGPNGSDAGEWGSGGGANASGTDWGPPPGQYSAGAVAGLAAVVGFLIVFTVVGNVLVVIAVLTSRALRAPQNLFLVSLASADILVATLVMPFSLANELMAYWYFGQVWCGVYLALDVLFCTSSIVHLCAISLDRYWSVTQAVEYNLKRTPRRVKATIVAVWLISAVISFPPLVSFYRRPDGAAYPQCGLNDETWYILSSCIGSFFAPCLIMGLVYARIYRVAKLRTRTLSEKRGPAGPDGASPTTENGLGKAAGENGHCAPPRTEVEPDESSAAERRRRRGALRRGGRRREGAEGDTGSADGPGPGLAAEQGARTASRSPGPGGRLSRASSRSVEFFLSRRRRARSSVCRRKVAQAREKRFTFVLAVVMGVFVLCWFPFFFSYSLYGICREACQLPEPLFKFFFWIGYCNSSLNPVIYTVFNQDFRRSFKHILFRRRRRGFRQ
T1 sequence (P19328 whole entry): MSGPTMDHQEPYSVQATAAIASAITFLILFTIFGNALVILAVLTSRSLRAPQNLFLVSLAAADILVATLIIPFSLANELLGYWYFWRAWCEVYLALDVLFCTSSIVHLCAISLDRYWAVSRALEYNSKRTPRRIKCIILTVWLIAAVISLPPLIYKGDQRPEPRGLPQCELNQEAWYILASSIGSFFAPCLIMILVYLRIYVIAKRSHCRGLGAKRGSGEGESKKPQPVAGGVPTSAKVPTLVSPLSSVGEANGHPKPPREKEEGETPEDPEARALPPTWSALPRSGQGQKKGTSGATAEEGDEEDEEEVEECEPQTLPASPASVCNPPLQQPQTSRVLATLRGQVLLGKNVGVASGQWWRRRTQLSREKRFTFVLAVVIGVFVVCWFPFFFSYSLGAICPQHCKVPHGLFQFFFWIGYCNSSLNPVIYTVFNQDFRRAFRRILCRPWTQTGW
T1 sequence (P22909 whole entry): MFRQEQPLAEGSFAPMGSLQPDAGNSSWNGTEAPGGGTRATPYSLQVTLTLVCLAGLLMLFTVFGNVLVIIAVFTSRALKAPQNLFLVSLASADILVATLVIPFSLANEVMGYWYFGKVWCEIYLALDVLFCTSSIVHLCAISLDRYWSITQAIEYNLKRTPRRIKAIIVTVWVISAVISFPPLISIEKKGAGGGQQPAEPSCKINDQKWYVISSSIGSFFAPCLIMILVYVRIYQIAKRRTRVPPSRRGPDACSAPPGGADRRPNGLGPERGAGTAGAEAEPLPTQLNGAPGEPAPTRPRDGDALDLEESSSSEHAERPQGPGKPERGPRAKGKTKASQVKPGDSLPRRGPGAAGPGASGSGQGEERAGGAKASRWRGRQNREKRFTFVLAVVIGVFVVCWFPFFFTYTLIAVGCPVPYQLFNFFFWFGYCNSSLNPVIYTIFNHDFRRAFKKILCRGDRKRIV
Method in brief: (§1)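 Rat cerebral cortex homogenized in ice-cold 50 mM Tris–HCl (pH 7.6), spun at 20,000 g for 20 min (0–4 °C), resuspended and spun again. Membranes incubated with 0.2 nM [3H]-prazosin (α1) or 2 nM [3H]-clonidine (α2) and seven to eight compound concentrations (10^-11 to 10^-4 M). Non-specific binding defined with 10 µM phentolamine (prazosin) or 10 µM clonidine (clonidine). Ended by GF/C filtration, counted by liquid scintillation. Run in duplicate; Ki from two independent experiments.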

Rattus norvegicus [2] = species: Rattus norvegicus; assay: Selectivity ratio of Ki for alpha2 adrenergic receptor in rat brain cerebral cortex membranes to Ki for alpha1 adrenergic receptor in rat brain cerebral cortex membranes; type: cell membranes; method in brief: as §1
[3] = molecular target: T2, Adrenergic receptor alpha-1 (Rattus norvegicus, UniProt P15823+P23944+P43140); assay: Displacement of [3H]-Prazosin from alpha1 adrenergic receptor in rat brain cerebral cortex membranes by liquid scintillation counting analysis; type: cell membranes, Membrane; method in brief: as §1
T2 sequence (P15823 whole entry): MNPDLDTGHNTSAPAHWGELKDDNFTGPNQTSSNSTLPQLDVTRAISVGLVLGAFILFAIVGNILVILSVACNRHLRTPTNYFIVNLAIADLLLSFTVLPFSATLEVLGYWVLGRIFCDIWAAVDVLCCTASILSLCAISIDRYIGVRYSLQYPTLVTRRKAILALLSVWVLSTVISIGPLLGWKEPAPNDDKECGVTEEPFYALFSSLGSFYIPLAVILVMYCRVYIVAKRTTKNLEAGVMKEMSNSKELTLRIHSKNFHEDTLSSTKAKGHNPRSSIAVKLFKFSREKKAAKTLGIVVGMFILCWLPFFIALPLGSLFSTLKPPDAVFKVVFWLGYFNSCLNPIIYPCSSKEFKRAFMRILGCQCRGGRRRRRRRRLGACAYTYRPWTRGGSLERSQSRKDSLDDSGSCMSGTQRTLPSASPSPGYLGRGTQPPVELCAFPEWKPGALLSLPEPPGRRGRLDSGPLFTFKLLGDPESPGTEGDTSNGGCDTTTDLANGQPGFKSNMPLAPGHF
T2 sequence (P23944 whole entry): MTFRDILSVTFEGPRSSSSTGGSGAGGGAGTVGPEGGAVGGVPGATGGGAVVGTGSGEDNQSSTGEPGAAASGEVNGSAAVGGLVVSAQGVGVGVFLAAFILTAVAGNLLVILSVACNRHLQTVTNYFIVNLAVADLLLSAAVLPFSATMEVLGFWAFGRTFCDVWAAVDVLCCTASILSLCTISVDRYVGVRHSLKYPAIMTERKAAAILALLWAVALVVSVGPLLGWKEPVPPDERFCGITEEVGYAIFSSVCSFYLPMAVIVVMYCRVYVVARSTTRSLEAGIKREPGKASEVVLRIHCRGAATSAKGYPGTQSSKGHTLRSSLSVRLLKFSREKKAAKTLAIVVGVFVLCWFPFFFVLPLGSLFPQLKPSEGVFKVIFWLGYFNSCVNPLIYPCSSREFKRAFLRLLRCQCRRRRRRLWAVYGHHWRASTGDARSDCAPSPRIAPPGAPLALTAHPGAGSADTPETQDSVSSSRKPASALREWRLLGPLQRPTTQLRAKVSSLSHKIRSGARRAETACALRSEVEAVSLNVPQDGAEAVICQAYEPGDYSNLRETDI
T2 sequence (P43140 whole entry): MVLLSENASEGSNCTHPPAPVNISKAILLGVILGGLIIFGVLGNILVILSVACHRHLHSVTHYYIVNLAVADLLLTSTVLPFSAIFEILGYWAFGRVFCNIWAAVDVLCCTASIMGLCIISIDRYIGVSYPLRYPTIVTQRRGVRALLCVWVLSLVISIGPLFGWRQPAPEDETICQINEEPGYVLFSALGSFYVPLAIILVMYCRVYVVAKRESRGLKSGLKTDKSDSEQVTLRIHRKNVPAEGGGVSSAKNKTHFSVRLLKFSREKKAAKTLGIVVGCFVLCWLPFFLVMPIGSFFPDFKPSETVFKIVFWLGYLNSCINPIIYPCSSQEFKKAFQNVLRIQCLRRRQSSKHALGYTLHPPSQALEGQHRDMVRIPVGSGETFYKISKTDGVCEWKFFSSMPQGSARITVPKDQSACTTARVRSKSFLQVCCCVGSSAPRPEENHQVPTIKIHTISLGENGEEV

Rattus norvegicus [4] = assay: Hypotensive activity in normotensive anesthetized Wistar rat assessed as decrease in diastolic blood pressure at 2 mg/kg, iv administered as single dose measured 60 mins post dose relative to control; type: functional; conditions: 1 h
Method in brief: (§2)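 Male Wistar rats (200–250 g), groups of six, anaesthetized with thiopental 70 mg/kg ip. Left carotid artery cannulated with heparinized saline-filled tubing for pressure recording. Compounds dissolved in water and given once iv. Blood pressure taken at 0 min (control) and over 60 min afterward. Data as mean ± SEM, analysed by one-way ANOVA with Dunnett's test against 0 min.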

[5] = molecular target: T3, Alpha-1B adrenergic receptor (Homo sapiens, UniProt P35368); assay: Intrinsic activity at human alpha1B adrenergic receptor expressed in CHOK1 cells co-expressing aequorin assessed as inhibition of agonist induced calcium mobilization preincubated for 15 mins followed by agonist addition measured for 20 secs in presence of coelenterazine H by luminescence assay; type: cell-based, CHO-K1
T3 sequence (P35368 whole entry): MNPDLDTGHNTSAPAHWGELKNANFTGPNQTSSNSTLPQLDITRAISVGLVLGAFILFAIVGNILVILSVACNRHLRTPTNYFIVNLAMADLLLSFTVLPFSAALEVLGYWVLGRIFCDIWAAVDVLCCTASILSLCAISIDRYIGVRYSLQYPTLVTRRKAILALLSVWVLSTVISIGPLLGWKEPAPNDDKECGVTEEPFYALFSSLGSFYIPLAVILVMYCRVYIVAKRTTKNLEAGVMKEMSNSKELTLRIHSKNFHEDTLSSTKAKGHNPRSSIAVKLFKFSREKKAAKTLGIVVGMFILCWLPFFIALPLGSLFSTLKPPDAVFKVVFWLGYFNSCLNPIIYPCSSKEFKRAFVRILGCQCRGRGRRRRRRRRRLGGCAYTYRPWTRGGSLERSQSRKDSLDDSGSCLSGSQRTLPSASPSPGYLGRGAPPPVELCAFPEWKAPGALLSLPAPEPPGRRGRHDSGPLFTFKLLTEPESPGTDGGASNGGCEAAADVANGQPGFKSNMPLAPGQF
Method in brief: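 Frozen ready-to-use cells stably expressing α1B receptor and aequorin, resuspended in assay buffer with 5 µM coelenterazine h and rotated overnight at rt in the dark. Diluted to 5000 cells/20 µL. Agonist mode: cells injected onto ligands, light recorded 20 s. Antagonist mode: 15 min with compound at room temperature, then agonist at 3× EC80 final, light recorded 20 s. Mean EC50 from three experiments.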

Rattus norvegicus [6] = assay: Hypotensive activity in normotensive anesthetized Wistar rat assessed as decrease in systolic blood pressure at 2 mg/kg, iv administered as single dose measured 60 mins post dose relative to control; type: functional; conditions: 1 h; method in brief: as §2

SMILES | Ki [1] | Ratio Ki (Rattus norvegicus [2]) | Ki [3] | EC50 [5] | inhibition in vivo at 2 mg/kg (Rattus norvegicus [4]) | inhibition in vivo at 2 mg/kg (Rattus norvegicus [6])
CC(C)Oc1ccccc1OCCN1CCC(CNS(=O)(=O)c2cc(Cl)ccc2F)CC1 | 870 nM | 7 | 133 nM | – | – | –
CC(C)Oc1ccccc1OCCN1CCC(NS(=O)(=O)c2cccc3cccnc23)CC1 | 194 nM | 3 | 73 nM | – | – | –
CC(C)Oc1ccccc1OCCN1CCC(CNS(=O)(=O)c2cncc3ccccc23)CC1 | 578 nM | 9 | 67 nM | – | – | –
COc1ccccc1OCCN1CC[C@@H](NS(=O)(=O)c2cc(Cl)ccc2F)C1 | 2354 nM | 8 | 289 nM | – | – | –
CC(C)Oc1ccccc1OCCN1CC[C@@H](NS(=O)(=O)c2cccc(Cl)c2F)C1 | 378 nM | 2 | 176 nM | – | – | –
CC(C)Oc1ccccc1OCCN1CCC(CNS(=O)(=O)c2ccc(F)cc2)CC1 | 416 nM | 5 | 77 nM | – | – | –
COc1ccccc1OCCN1CC[C@H](NS(=O)(=O)c2cccc(Cl)c2F)C1 | > 10000 nM | > 29 | 348 nM | – | – | –
CCOc1ccccc1OCCN[C@H](C)Cc1ccc(OC)c(S(N)(=O)=O)c1 [TAMSULOSIN] | – | – | – | 0.13 nM | 11 to 18% | 11 to 17%
CC(C)Oc1ccccc1OCCN1CC[C@H](NS(=O)(=O)c2cc(Cl)ccc2F)C1 | > 10000 nM | > 41 | 242 nM | – | – | –
CC(C)Oc1ccccc1OCCN1CC[C@H](NS(=O)(=O)c2cccc(Cl)c2F)C1 | > 10000 nM | > 109 | 92 nM | – | – | –
COc1ccccc1OCCN1CCC(NS(=O)(=O)c2cccc3cccnc23)CC1 | 131 nM | 1 | 93 nM | – | – | –

The next lines start with results.

Ki [1] | Ratio Ki (Rattus norvegicus [2]) | Ki [3] | EC50 [5] | SMILES | inhibition in vivo at 2 mg/kg (Rattus norvegicus [4]) | inhibition in vivo at 2 mg/kg (Rattus norvegicus [6])
129 nM | 4 | 34 nM | – | COc1ccccc1OCCN1CCC(NS(=O)(=O)c2cc(Cl)ccc2F)CC1 | – | –
1944 nM | 8 | 241 nM | – | COc1ccccc1OCCN1CC[C@@H](NS(=O)(=O)c2cccc(Cl)c2F)C1 | – | –
> 10000 nM | – | 214 nM | – | COc1ccccc1OCCN1CC[C@H](NS(=O)(=O)c2cc(Cl)ccc2F)C1 | – | –
398 nM | 4 | 106 nM | – | CC(C)Oc1ccccc1OCCN1CC[C@@H](NS(=O)(=O)c2cc(Cl)ccc2F)C1 | – | –
293 nM | 3 | 118 nM | – | CC(C)Oc1ccccc1OCCN1CCC(NS(=O)(=O)c2cc(Cl)ccc2F)CC1 | – | –
188 nM | 1 | 131 nM | – | CC(C)Oc1ccccc1OCCN1CCC(NS(=O)(=O)c2cccc(Cl)c2F)CC1 | – | –

Source: ChEMBL document CHEMBL3861996, “Arylsulfonamide derivatives of (aryloxy)ethyl pyrrolidines and piperidines as α1-adrenergic receptor antagonist with uro-selective activity” (Bioorg Med Chem, 2016)
